Hits are enriched below; roughly 3.3% of the tested compounds scored in any of these assays.
5HT1E ag: agonists of human 5-HT1E serotonin receptor. CHO 5-HT1E Ga15 NFAT-bla reporter, FRET; 0% DMSO wells, 100% control agonist wells. P28566. 65,000 compounds, 0.69% hits. AID 574. activation, % at 6 µM;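 active means activation above a set limit, the screen-wide mean activation plus 3 SD, cut at about 8.5% in these data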;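 further: 100% = positive control agonist at 1 µM giving full maximal response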
Target sequence (P28566 whole entry, looked up): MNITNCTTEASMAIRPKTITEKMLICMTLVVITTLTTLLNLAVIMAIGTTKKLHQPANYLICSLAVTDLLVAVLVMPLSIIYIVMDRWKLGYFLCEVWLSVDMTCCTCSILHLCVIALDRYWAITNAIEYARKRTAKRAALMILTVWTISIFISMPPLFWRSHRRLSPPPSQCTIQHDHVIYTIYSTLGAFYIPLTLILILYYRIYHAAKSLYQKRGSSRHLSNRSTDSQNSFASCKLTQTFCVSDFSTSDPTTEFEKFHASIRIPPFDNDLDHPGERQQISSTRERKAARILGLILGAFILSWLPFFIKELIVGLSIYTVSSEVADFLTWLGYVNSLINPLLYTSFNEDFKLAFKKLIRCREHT
Jurkat tox 60K: cytotoxic compounds reducing Jurkat cell viability. Jurkat E6.1 viability, ATP luminescence, 48 h. inhibition, % at 4 µM. 56,000 compounds, 1.2% hits. AID 463;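 active means inhibition above the mean inhibition of all tested compounds plus 3 SD, cut at about 28% in these data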
5-HT1A blocker: antagonists of human 5-HT1a serotonin receptor; 62,000 compounds, 0.68% hits; inhibition, % at 10 µM; AID 612; CHO 5-HT1a Ga15 NFAT-bla reporter, antagonist mode;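 active means inhibition above the mean of all tested compounds plus 3 SD, cut at about 43% in these data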;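 further: receptor stimulated by 5-CT agonist at 100 nM near EC80; beta-lactamase reporter measured by ratiometric fluorescence of a cleavable substrate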
HTR1A agonist: 5-HT1a (human) receptor agonism | P08908 | AID 567 | 65,000 compounds, 0.56% hits | activation, % at 10 µM | CHO 5-HT1a Ga15 NFAT-bla reporter, FRET ratio; 0% basal, 100% maximal reference agonist;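 active means activation above the screen-wide mean activation plus 3 SD, cut at about 19% in these data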;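 further: 0% = DMSO wells and 100% = 5-CT at EC100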
HEK293 NFkB inh: lowers PMA/ionomycin-induced NF-kB signal in HEK293 cells; HEK-293 NF-kB luciferase reporter, luminescence; inhibition, % at 3 µM; 62,000 compounds, 0.21% hits; AID 465;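 active means inhibition above the mean of all tested compounds plus 3 SD, cut at about 40% in these data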;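 further: 0% = stimulated DMSO wells and 100% = 10 µM reference inhibitor 5653914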
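Reagent: PMA plus ionomycin mix as NF-kB-activating stimulus. Assay system: NF-kB luciferase reporter HEK-293 cells. Technique: luminescence from luciferase substrate reagent. Incubation: 1 h compound pre-incubation, 16 h PMA/ionomycin at 37 °C. Benchmarks: DMSO only as uninhibited control, 10 µM reference inhibitor as full inhibition. Repeats: tested once.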
5HT1E antag: 5-HT1E (human) receptor antagonism | P28566 | inhibition, % at 6 µM | AID 571 | CHO 5-HT1E Ga15 NFAT-bla reporter, FRET, antagonist | 65,000 compounds, 0.99% hits;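 active means inhibition above a set limit, the mean inhibition across every tested compound plus 3 SD, cut at about 29% in these data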;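 further: signal is the 460 over 535 nm emission ratio of beta-lactamase substrate; 0% = agonist plus DMSO wells and 100% = wells without agonist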
* = called active by the depositor; · = not tested or not shown.

SMILES | 5HT1E ag | Jurkat tox 60K | 5-HT1A blocker | HTR1A agonist | HEK293 NFkB inh | 5HT1E antag
COc1ccc(-n2c(O)c(C(C)=NCCN3CCNCC3)c(=O)[nH]c2=O)cc1 | -1 | -8 | 3 | 2 | -2 | -7
CC(=O)c1cccc(OCC(O)CN2CC=C(c3ccccc3)CC2)c1 (stereo not given) | -1 | 9 | 65* | 5 | 10 | 11
Cc1[nH]c2c(C(F)(F)F)cccc2c1CCN | 67* | 53* | 7 | -1 | 24 | 22
CC[C@@H](CO)NC(=O)[C@@H]1C=C2c3cccc4c3c(cn4C)C[C@H]2N(C)C1 | 95* | · | · | 53* | · | -6
CC1(C)CN=C(NCc2ccccc2Cl)S1 | 0 | -1 | 4 | 1 | 8 | 2
COc1ccc(C(=O)CN2CCOCC2)cc1F | 1 | · | · | 3 | · | 1
CCCC(C)C(=O)NC1CCSC1=O (stereo not given) | 0 | 4 | 0 | -1 | 5 | 1
C=Cn1ccnc1P(=S)(c1nccn1C=C)C1CCCCC1 | 0 | · | 13 | -1 | 12 | -4
CCCCOC(=O)C1=C(N)OC2=C(C(=O)CCC2)[C@]12C(=O)N(C)c1ccccc12 | 0 | -3 | -7 | -6 | -2 | 1
CN(C)c1nc(OCCNC(=O)COc2ccc(Cl)cc2Cl)nc(N2CCCCC2)n1 | 0 | 3 | -3 | -1 | 10 | 102*
COC(=O)CCCNC(=O)CN1CC(c2ccccc2)CC1=O (stereo not given) | 1 | -6 | 1 | -3 | 4 | 6
Cc1nc2cc(C(F)(F)F)ccc2n1C1CCN(Cc2nnnn2Cc2cccs2)CC1 | -1 | · | -14 | -1 | 2 | 9
c1ccc2c(CCNC3=NCCC3)c[nH]c2c1 | 8 | -8 | 14 | -1 | -5 | 2
Cc1nnc(SCc2nc3ccccc3c(=O)n2-c2ccccc2Cl)n1N | 0 | 3 | -7 | 0 | 0 | -4
COc1ccc(Cn2c(N)c(C(=O)NCc3ccco3)c3nc4ccccc4nc32)cc1OC | 2 | -1 | 33 | 3 | 21 | 19
Cc1ccc2c(c1)C1CN(C)CCC1N2C(=O)c1ccc(Br)o1 (stereo not given) | 0 | · | 60* | -3 | 12 | -5
COc1ccccc1/C=C1/C(=N/O)C2CCN1CC2 | 1 | -6 | 2 | 2 | 15 | -2
CCOC(=O)c1cc2c(cn1)[nH]c1ccccc12 | -1 | · | · | 2 | · | 32*
O=C(c1cc(=O)[nH]c2ccc(Br)cc12)N1CCC2(CC1)OCCO2 | -1 | -4 | 12 | -4 | -12 | -4
COc1cc(C)c(CN2CCN(c3ccccc3)CC2)cc1C | 2 | 14 | 16 | 0 | 12 | 23
Cc1nc2cc(C(F)(F)F)ccc2n1C1CCN(Cc2nnnn2Cc2ccc3c(c2)OCO3)CC1 | 0 | 4 | 9 | 0 | 18 | 37*
COC(=O)CC1=C(C(=O)OC)C2(C(=O)Nc3c(C)cccc32)C(C#N)=C(N)O1 (stereo not given) | 0 | -2 | -1 | -2 | 7 | 8
CCn1c(O)c(C=NCCc2c[nH]c3ccccc23)c(=O)[nH]c1=O | 17* | 8 | 12 | 0 | 14 | 5
CC(C)OCCCNC(=O)c1c(N)n(Cc2cccs2)c2nc3ccccc3nc12 | 11* | -2 | -24 | 41* | 14 | -11
CCC(=NCc1ccc(F)cc1)c1c(O)n(C)c(=O)n(C)c1=O | 0 | 24 | 13 | 1 | 26 | 7
SMILES | 5HT1E ag | Jurkat tox 60K | 5-HT1A blocker | HTR1A agonist | HEK293 NFkB inh | 5HT1E antag
COc1ccc(C(=O)N2CCOCC2)cc1S(=O)(=O)N1CCC(C)CC1 | 0 | -10 | -8 | 40* | 4 | -2
CCn1c(O)c(C=NCc2cccs2)c(=O)[nH]c1=O | -1 | 2 | -10 | -2 | 16 | -3
Cc1n[nH]c(C)c1CCN | -1 | -2 | 7 | -2 | 7 | 6
Nc1c(C(=O)NC2CCCC2)c2nc3ccccc3nc2n1CC1CCCO1 (stereo not given) | 7 | 4 | -10 | 28* | 7 | -8
COc1ccc(C2NCc3ccc4c(c3-n3cccc32)OCO4)cc1O (stereo not given) | 0 | 78* | 65* | -1 | 26 | 31*
CC(N=Cc1c(O)[nH]c(=O)[nH]c1=O)c1ccccc1 (stereo not given) | 0 | -1 | -13 | -4 | 19 | -1
CCOC(=O)N1CCN(C(C)C(=O)c2c[nH]c3ccccc23)CC1 (stereo not given) | 2 | 5 | 4 | 0 | 11 | 1
CCN1CC=C(c2c[nH]c3ccccc23)CC1 | 100* | 4 | -1 | -1 | 16 | -5
COc1ccc(Cc2nccc3cc(OC)c(OC)cc23)cc1OC | 0 | · | · | -3 | · | 41*
CCn1nc(-c2ccccc2)nc2c(=O)n(C)c(=O)nc1-2 | 2 | 27 | 85* | 9 | 90* | 101*
CN1CCN(c2nccc3c2ncn3C)CC1 | 9.8* | 2 | 1 | -2 | 14 | -6
CN(C)c1ccc2c(c1)N=C(c1ccco1)OP2(=S)N1CCOCC1 (stereo not given) | -1 | 1 | 4 | -5 | -1 | -4
COc1ccccc1N1CCN(Cc2ccc(Br)s2)CC1 | 5 | -4 | 44* | -2 | 13 | -4
Clc1ccc2c(N3CCNCC3)ccnc2c1 | 12* | -1 | 11 | -2 | -6 | 9
CNCC(O)c1cccc(OC(=O)c2ccccc2C)c1 (stereo not given) | 9.4* | -13 | 0 | 3 | -3 | -3
c1cc2n(c1)-c1c(ccc3c1OCO3)CNC2c1ccc2c(c1)OCO2 (stereo not given) | 0 | 2 | 36 | 0 | 21 | 11
CCCNC(=O)c1c(N)n(Cc2ccc3c(c2)OCO3)c2nc3ccccc3nc12 | 6 | -2 | -8 | 36* | 5 | -2
CN1C[C@H](CNC(=O)OCc2ccccc2)C[C@@H]2c3cccc4c3c(cn4C)C[C@H]21 | 22* | · | · | 85* | · | 9
O=C(c1ccc2c(c1)ncn2C1CCCCC1)N1CCC2(CC1)OCCO2 | -1 | 54* | 7 | -3 | 18 | 9
N=c1c[n+](CC23CC4CC(CC(C4)C2)C3)[n-]o1 | 0 | 2 | 1 | -4 | 18 | 7
CC(C)OC(=O)c1c(N)n(Cc2ccco2)c2nc3ccccc3nc12 | 0 | · | · | 6 | · | 29*

High-throughput results from PubChem BioAssay.
